Most compounds without a hit are left out; they make up all but 3% or so of the library.
esBAF inh – Bmi1 luciferase reporter increase in mESCs, primary screen, esBAF inhibitor project, mouse ES cells, Bmi1 luciferase knock-in, single point. reporter increase, % at 12.5 µM. AID 602393, 2012. 350,000 tested, 2% active. 24 h; 100% = twice the neutral-well signal; in the data active means activation above about 40%;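 further: a rise in the Bmi1 reporter signal indicates esBAF inhibition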
Wnt bcat act – Wnt/beta-catenin pathway activators, primary screen, cell-based, plate reader, single point. Wnt/beta-catenin reporter cell assay, activator. 300,000 tested, 1.2% active. activation, % at 9.35 µM; in the data active means activation above about 30%, passing the limit was not always enough
MITF TRPM1 HTS – activators of MITF-driven TRPM1 promoter reporter, primary screen, cell-based, SK-MEL-5, luciferase, single point; 300,000 tested, 0.75% active; SK-MEL-5 TRPM1-promoter luciferase, 24 h; % of positive control, neutral wells = 0; activation, % at 12.5 µM; AID 588334, 2011;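 active means mean activation of at least 80% with every replicate also reaching 80%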
NSD2 HMT inh – NSD2 histone methyltransferase inhibitors, primary screen, biochemical, AlphaScreen, single concentration, set 2. Histone-lysine N-methyltransferase NSD2 (Homo sapiens), O96028. NSD2 peptide methylation, 120 min. inhibition, % at 12.5 µM. 310,000 tested, 0.54% active. AID 743445, 2014; in the data active means inhibition above about 50%
Casp6 inh – human caspase-6 inhibitors, primary screen, biochemical, VEID-R110 fluorescence, single point, set 2; 350,000 tested, 0.53% active; P55212; inhibition, % at 12.5 µM; AID 686996, 2013; purified caspase-6, Z-VEID-R110 cleavage fluorescence;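 active means mean inhibition across replicates at least about 35%, with every replicate also reaching that limit, limit read from the data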
Target sequence (P55212 24-179 limits assumed): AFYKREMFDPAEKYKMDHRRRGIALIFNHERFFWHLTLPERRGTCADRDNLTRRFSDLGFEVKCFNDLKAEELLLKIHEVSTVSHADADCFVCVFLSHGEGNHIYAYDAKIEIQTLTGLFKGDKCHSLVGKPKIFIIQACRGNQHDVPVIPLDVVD
Target sequence (P55212 194-293 limits assumed): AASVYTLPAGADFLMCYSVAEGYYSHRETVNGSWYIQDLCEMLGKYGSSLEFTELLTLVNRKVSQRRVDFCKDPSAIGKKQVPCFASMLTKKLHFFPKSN
XiGFP reactiv – activators of inactive X chromosome reactivation, primary screen, imaging, XiGFP fibroblasts, GFP high-content imaging, set 2; XiGFP mouse fibroblasts, % GFP-positive cells imaging, 3 d; cells co-treated with 5-aza-dC sensitizer; scaled so ellipticine positive control = 100%; activation, % at 7.58 µM; 360,000 tested, 0.055% active;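 active means mean normalized replicate activation at least 10% and every replicate at or above 10%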
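System: SV40-immortalized XiGFP fibroblast cells, line 68-5-11 / Incubation: 3-day compound exposure, then 15 min fixation at room temperature / Compound: single concentration per compound, delivered by pin transfer / Buffer or medium: DMEM plus 5-aza-dC sensitizer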
Of the large screens only hits and unclear results are named; the others gave an inactive call.

CCc1ccc(N2C(=O)NC(=O)/C(=C/c3cccn3CCOc3ccc(C)cc3)C2=O)cc1	none (no result: esBAF inh)
COc1ccc(N2C(=O)NC(=O)/C(=C/c3ccc([N+](=O)[O-])s3)C2=O)cc1	none (no result: esBAF inh, MITF TRPM1 HTS)
Cc1cc(C)cc(OCCOc2cccc(C=C3C(=O)NC(=O)NC3=O)c2)c1	none (no result: MITF TRPM1 HTS)
CN(C)[C@@H]1C(=O)C(C(N)=O)=C(O)[C@@]2(O)C(=O)C3=C(O)c4c(O)ccc(Cl)c4[C@@](C)(O)[C@H]3C[C@@H]12	none (no result: MITF TRPM1 HTS, NSD2 HMT inh, XiGFP reactiv)
C[CH2][Hg][S]c1ccccc1C(=O)O	Casp6 inh 49.4 (no result: NSD2 HMT inh)
O=C1NC(=O)N(Cc2ccco2)C(=O)/C1=C\c1cccn1CCOc1ccc(Cl)cc1	Casp6 inh 67.5 (no result: esBAF inh)
CN1[C@@H]2CN(CC3CC3)C[C@H]1C2c1ccc(Br)cc1 (some centres undefined)	none (no result: esBAF inh, Wnt bcat act, MITF TRPM1 HTS, NSD2 HMT inh, Casp6 inh)
COC(=O)[C@H]1[C@H](CO)[C@H]2Cn3c(ccc(-c4ccccc4F)c3=O)[C@@H]1N2CC1CCCC1	none (no result: Wnt bcat act, MITF TRPM1 HTS, NSD2 HMT inh)
Cc1ccc(OCCOc2cccc(C=C3C(=O)NC(=O)NC3=O)c2)cc1	Wnt bcat act 36.7
COC(=O)[C@H]1[C@H](CO)[C@H]2Cn3c(ccc(C4=CCCC4)c3=O)[C@@H]1N2CC1CCCCC1	none (no result: Wnt bcat act, MITF TRPM1 HTS, NSD2 HMT inh)
FC(F)(F)CN1C[C@@H]2C(c3ccccc3)[C@H](C1)N2CC1CC1 (some centres undefined)	none (no result: esBAF inh, Wnt bcat act, MITF TRPM1 HTS, NSD2 HMT inh, Casp6 inh)
COc1ccc(C(=O)N2CCC3(CC2)OCCO3)cc1	none (no result: MITF TRPM1 HTS)
COc1ccc(CN2C(=O)NC(=O)/C(=C/c3ccc([N+](=O)[O-])s3)C2=O)cc1	Casp6 inh 43.7 (no result: esBAF inh, MITF TRPM1 HTS)
CCOc1ccc(-c2cc(C(=O)N3CCC4(CC3)OCCO4)c3ccccc3n2)cc1	MITF TRPM1 HTS 100.0 (no result: esBAF inh)
CC(NC1=NCCS1)c1ccccc1 (centres undefined)	Wnt bcat act 48.5 (no result: esBAF inh)
C=CCN1[C@@H]2CN(C(=O)NC(C)C)C[C@H]1C2c1ccc(Br)cc1 (some centres undefined)	none (no result: esBAF inh, Wnt bcat act, MITF TRPM1 HTS, NSD2 HMT inh, Casp6 inh)
Cc1cccc(OCCn2cccc2/C=C2/C(=O)NC(=O)N(Cc3ccco3)C2=O)c1	Casp6 inh 44.2 (no result: esBAF inh, MITF TRPM1 HTS)
FC(F)(F)CN1C[C@@H]2N[C@H](C1)C2c1ccc(Br)cc1 (some centres undefined)	none (no result: esBAF inh, Wnt bcat act, MITF TRPM1 HTS, NSD2 HMT inh, Casp6 inh)
CC=Cc1ccc2n(c1=O)C[C@@H]1[C@@H](CO)[C@H](C(=O)O)[C@H]2N1S(=O)(=O)c1ccccc1F (mixture of isomers)	none (no result: Wnt bcat act, MITF TRPM1 HTS, NSD2 HMT inh)
COc1cccc(N2C(=O)NC(=O)/C(=C/c3ccc([N+](=O)[O-])s3)C2=O)c1	Casp6 inh 47.4 (no result: esBAF inh, MITF TRPM1 HTS)
Cc1cc(N=Nc2ccccc2C)ccc1N	Wnt bcat act 55.3 (no result: NSD2 HMT inh)
COc1ccc(-c2cc(C(=O)N3CCC4(CC3)OCCO4)c3ccccc3n2)cc1	esBAF inh 41.1
C/C=C/c1ccc(C2[C@@H]3CN(C(=O)C4CCC4)C[C@H]2N3)cc1 (some centres undefined)	none (no result: esBAF inh, Wnt bcat act, MITF TRPM1 HTS, NSD2 HMT inh, Casp6 inh)
CCN(CC)c1ccc(/C=C2/C(=O)NC(=O)N(Cc3ccco3)C2=O)cc1	none (no result: Casp6 inh)
O=C1NC(=S)NC(=O)C1=Cc1cccn1-c1ccc(O)cc1	Casp6 inh 88.1 (no result: esBAF inh, NSD2 HMT inh)
CN(C)[C@@H]1C(=O)C(C(N)=O)=C(O)[C@@]2(O)C(=O)C3=C(O)c4c(O)cccc4[C@@](C)(O)C3C[C@@H]12 (some centres undefined)	Casp6 inh 55.1 (no result: NSD2 HMT inh)
CN(C)[C@@H]1C(=O)C(C(N)=O)=C(O)[C@@]2(O)C(=O)C3=C(O)c4c(O)cccc4[C@@](C)(O)[C@H]3[C@H](O)[C@@H]12	Casp6 inh 68.8 (no result: NSD2 HMT inh)
FC(F)(F)CN1C[C@@H]2C(c3ccc(Br)cc3)[C@H](C1)N2CC1CC1 (some centres undefined)	none (no result: esBAF inh, Wnt bcat act, MITF TRPM1 HTS, NSD2 HMT inh, Casp6 inh)
O=C(Cc1ccncc1)N1CCCCN2[C@H](CO)[C@@H](c3ccc(C#CC4(O)CCCC4)cc3)[C@@H]2C1	none (no result: esBAF inh, Wnt bcat act, MITF TRPM1 HTS, NSD2 HMT inh)
CC(C)COC(=O)c1ccccc1C(=O)OCC(C)C	none (no result: NSD2 HMT inh, XiGFP reactiv)
Nc1ccc(N=Nc2ccccc2)cc1	none (no result: esBAF inh)
